Assay results: ChEMBL document CHEMBL1145848, “Unique high-affinity synthetic mu-opioid receptor agonists with central- and systemic-mediated analgesia” (J Med Chem, 2003)

Columns and labels:
[1] = target: Opioid receptors; mu & delta (Rattus norvegicus) (UniProt P33533+P33535); assay: Receptor selectivity for the delta to mu opioid receptor; type: protein assay
Outline: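 δ/μ ratio of Ki values from rat brain P2 synaptosome competition binding ([3H]DPDPE for δ, [3H]DAGO for μ; 2 h, room temperature). Ki calculated by Cheng–Prusoff.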

[2] = target: Delta-type opioid receptor (Rattus norvegicus, UniProt P33533); assay: Binding affinity for Opioid receptor delta 1 using [3H]DPDPE in rat brain P2 synaptosomal preparation; type: tissue-based
Chain of Delta-type opioid receptor (Rattus norvegicus, UniProt P33533) (P33533 whole entry): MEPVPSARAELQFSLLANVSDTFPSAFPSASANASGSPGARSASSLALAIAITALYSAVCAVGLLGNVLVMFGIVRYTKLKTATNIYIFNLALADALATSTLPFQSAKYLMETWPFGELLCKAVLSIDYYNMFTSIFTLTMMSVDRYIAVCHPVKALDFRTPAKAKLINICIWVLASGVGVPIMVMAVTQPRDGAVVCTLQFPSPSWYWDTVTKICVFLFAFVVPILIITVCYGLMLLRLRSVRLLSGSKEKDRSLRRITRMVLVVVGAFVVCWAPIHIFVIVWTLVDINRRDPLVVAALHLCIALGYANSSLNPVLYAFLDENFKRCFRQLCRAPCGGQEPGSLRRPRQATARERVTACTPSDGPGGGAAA
Outline: (§1)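 Competition binding at equilibrium, 2 h at room temperature, on rat brain P2 synaptosomes. Nonspecific binding with 2 μM unlabeled peptide. GF/C filtration and scintillation counting. Duplicates, five to eight doses, 3–5 repeats. Ki by Cheng–Prusoff.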

Mu-type opioid receptor [3] = target: Mu-type opioid receptor (Rattus norvegicus, UniProt P33535); assay: Binding affinity for Opioid receptor mu 1 using [3H]DAGO in rat brain P2 synaptosomal preparation; type: tissue-based; outline: as §1
Chain of Mu-type opioid receptor (Rattus norvegicus, UniProt P33535) (P33535 whole entry): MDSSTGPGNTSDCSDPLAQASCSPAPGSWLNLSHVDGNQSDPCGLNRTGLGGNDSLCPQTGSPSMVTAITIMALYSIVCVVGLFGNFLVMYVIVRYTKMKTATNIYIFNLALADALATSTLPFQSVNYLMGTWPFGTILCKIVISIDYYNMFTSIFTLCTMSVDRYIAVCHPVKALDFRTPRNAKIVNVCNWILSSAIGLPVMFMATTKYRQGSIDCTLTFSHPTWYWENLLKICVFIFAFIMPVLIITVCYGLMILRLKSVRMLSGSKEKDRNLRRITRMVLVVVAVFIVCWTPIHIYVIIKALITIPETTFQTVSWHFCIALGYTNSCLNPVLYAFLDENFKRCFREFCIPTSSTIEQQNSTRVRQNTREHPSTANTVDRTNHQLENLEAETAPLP

Mu-type opioid receptor [4] = target: Mu-type opioid receptor (Cavia porcellus, UniProt P97266); assay: Opioid receptor mu 1 agonism in guinea pig ileum; type: functional, tissue-based
Chain of Mu-type opioid receptor (Cavia porcellus, UniProt P97266) (P97266 whole entry): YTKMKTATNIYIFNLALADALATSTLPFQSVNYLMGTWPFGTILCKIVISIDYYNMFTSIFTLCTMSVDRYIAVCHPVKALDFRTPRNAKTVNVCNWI
Outline: (§2)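 Isolated tissue bioassay: mouse vas deferens for δ, guinea pig ileum for μ. Field stimulation with bipolar rectangular pulses of supramaximal voltage. Inhibition of the electrically evoked twitch measured, and IC50 taken from concentration–response curves. [D-Ala2]deltorphin I (MVD) and dermorphin (GPI) were internal standards. Five to six separate assays.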

[5] = target: T1, Delta-type opioid receptor (Mus musculus, UniProt P32300); assay: Concentration required to double the agonist concentration to achieve the original response for Opioid receptor delta 1; type: functional; conditions: read-out: pA2 (converted)
T1 sequence (P32300 whole entry): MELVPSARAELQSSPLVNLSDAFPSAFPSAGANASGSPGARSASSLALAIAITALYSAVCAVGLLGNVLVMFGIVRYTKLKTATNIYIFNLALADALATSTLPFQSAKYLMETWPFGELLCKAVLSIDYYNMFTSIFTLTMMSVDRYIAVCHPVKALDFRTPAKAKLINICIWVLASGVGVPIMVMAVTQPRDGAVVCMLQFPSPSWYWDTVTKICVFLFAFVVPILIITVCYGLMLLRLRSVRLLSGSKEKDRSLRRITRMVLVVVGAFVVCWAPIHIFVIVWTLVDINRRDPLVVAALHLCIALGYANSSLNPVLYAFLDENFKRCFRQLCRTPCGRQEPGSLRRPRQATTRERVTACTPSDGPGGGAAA
Outline: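 Antagonism reported as pA2, the negative log of the molar antagonist concentration that doubles the agonist concentration needed for the original response. Measured in the δ bioassay, the electrically stimulated mouse vas deferens twitch preparation. n = 5–6.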

[6] = target: T1, Delta-type opioid receptor; assay: Opioid receptor delta 1 agonism in mouse vas deferens; type: functional, tissue-based; outline: as §2

Chain of Opioid receptors; mu & delta (Rattus norvegicus) (P33533 whole entry, looked up): as the sequence (P33533 whole entry) above
Chain of Opioid receptors; mu & delta (Rattus norvegicus) (P33535 whole entry, looked up): as the sequence (P33535 whole entry) above

Row | Compound | Ratio [1] | Ki [2] [nM] | Ki (Mu-type opioid receptor [3]) [nM] | IC50 (Mu-type opioid receptor [4]) [nM] | Kb [5] [nM] | IC50 [6] [nM]
1 | N[C@H](Cc1ccc(O)cc1)C(=O)NCCCCNC(=O)[C@@H](N)Cc1ccc(O)cc1 | 21 | 6500 | 309 | – | – | –
2 | N[C@H](Cc1ccc(O)cc1)C(=O)NCCNC(=O)[C@@H](N)Cc1ccc(O)cc1 | 13 | 8290 | 648 | – | – | –
3 | Cc1cc(O)cc(C)c1C[C@@H](N)C(=O)NCCCCCCNC(=O)[C@@H](N)Cc1c(C)cc(O)cc1C | 870 | 46.1 | 0.053 | 3.08 | 794 | > 10000
4 | Cc1cc(O)cc(C)c1C[C@H](N)C(=O)NCCCCNC(=O)[C@H](N)Cc1ccccc1 | 119 | 62 | 0.52 | 181 | 3160 | > 10000
5 | N[C@H](Cc1ccc(O)cc1)C(=O)NCCCCCCNC(=O)[C@@H](N)Cc1ccc(O)cc1 | 53 | 21900 | 410 | – | – | –
6 | Cc1cc(O)cc(C)c1C[C@@H](N)C(=O)NCCCCCCCCNC(=O)[C@@H](N)Cc1c(C)cc(O)cc1C | 78 | 14.8 | 0.19 | 53.7 | 398 | > 10000
7 | N[C@H](Cc1ccc(O)cc1)C(=O)NCCCCCCCCNC(=O)[C@@H](N)Cc1ccc(O)cc1 | – | 6150 | 399 | – | – | –
8 | Cc1cc(O)cc(C)c1C[C@@H](N)C(=O)NCCCCNC(=O)[C@@H](N)Cc1c(C)cc(O)cc1C | 1300 | 53.4 | 0.041 | 5.33 | 1580 | > 10000
9 | Cc1cc(O)cc(C)c1C[C@@H](N)C(=O)NCCNC(=O)[C@@H](N)Cc1c(C)cc(O)cc1C | 81 | 116 | 1.43 | 2840 | 3160 | > 10000
10 | Cc1cc(O)cc(C)c1C[C@H](N)C(=O)NCCCCNC(=O)[C@H](N)Cc1ccc(O)cc1 | 349 | 133 | 0.38 | 255 | 5010 | > 10000
11 | N[C@H](Cc1ccccc1)C(=O)NCCCCNC(=O)[C@@H](N)Cc1ccccc1 | 30 | 46200 | 1530 | – | – | –
